According to ChEMBL document CHEMBL5143666, “Insights into the anticancer activity of chiral alkylidene-β-lactams and alkylidene-γ-lactams: Synthesis and biological investigation” (Bioorg Med Chem, 2022):
Calls of active or inactive are those of the source. No cut-off for these calls is given here.

Tests used:
OE19 [1] = assay: Cytotoxicity against human OE19 cells after 48 hrs by MTT assay; format: functional, cell-based; conditions: OE19, 48 h
How it was run: (§1)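 Cells seeded at 1×10^5 per well, attached overnight, then exposed to serial dilutions from 10 mM DMSO stocks (vehicle control 1% DMSO) for 48 or 72 h; triplicate wells. MTT 0.5 mg/mL, 4 h at 37 °C; formazan dissolved in acid isopropanol, absorbance read. IC50 from sigmoidal variable-slope fit of % metabolic activity vs log concentration; ≥2 independent experiments.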

A-375 [2] = assay: Cytotoxicity against human A375 cells after 48 hrs by MTT assay; format: functional, cell-based; conditions: A-375, 48 h; how it was run: as §1
HT-1080 = assay: Cytotoxicity against human HT-1080 cells after 48 hrs by MTT assay; format: functional, cell-based; conditions: HT-1080, 48 h; how it was run: as §1
A-375 [3] = assay: Induction of apoptosis in human A375 cells assessed as necrotic cells at 10 uM after 48 hrs by annexin-v and PI staining based flow cytometry analysis (reference value: 1.17 +/- 0.41%); format: functional
NCI-H1299 = assay: Cytotoxicity against human H1299 cells after 48 hrs by MTT assay; format: functional, cell-based; conditions: NCI-H1299, 48 h; how it was run: as §1
A-375 [4] = assay: Induction of apoptosis in human A375 cells assessed as viable cells at 10 uM after 48 hrs by annexin-v and PI staining based flow cytometry analysis (reference value: 93.63 +/- 1.37%); format: functional; conditions: read-out: Activity
A-375 [5] = assay: Induction of apoptosis in human A375 cells assessed as late apoptotic cells at 10 uM after 48 hrs by annexin-v and PI staining based flow cytometry analysis (reference value: 1.83 +/- 0.41%); format: functional
[6] = target: Matrix metalloproteinase-9 (Homo sapiens) (UniProt P14780); assay: Inhibition of MMP9 in human HT-1080 cells at 10 uM by gelatin zymography; format: cell-based
Chain of Matrix metalloproteinase-9 (Homo sapiens) (P14780 whole entry): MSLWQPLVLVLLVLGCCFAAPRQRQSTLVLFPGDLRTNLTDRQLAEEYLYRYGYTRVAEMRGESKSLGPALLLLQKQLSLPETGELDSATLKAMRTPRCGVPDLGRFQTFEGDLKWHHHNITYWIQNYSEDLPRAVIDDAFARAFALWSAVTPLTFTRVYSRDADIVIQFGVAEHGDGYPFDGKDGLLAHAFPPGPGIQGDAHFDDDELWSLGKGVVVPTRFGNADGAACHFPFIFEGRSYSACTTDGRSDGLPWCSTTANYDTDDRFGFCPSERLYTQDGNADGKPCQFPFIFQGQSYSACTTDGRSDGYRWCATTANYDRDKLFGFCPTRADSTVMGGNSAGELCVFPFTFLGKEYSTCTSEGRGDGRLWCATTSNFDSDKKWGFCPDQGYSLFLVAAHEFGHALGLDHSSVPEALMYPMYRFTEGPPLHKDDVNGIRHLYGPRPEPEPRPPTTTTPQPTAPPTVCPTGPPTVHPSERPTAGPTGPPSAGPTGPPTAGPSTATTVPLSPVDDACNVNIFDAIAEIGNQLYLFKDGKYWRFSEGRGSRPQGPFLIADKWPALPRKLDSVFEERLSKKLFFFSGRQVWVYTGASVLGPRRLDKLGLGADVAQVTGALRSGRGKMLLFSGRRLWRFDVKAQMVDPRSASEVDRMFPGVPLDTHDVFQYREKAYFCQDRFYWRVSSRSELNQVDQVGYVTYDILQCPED

A-375 [7] = assay: Effect on reactive oxygen production in human A375 cells assessed as decrease in peroxide level at 10 uM after 48 hrs by DCFH2-DA staining based spectrophotometry; format: functional, cell-based
How it was run: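 A375 cells (5×10^5) attached overnight, exposed at 5 or 10 μM for 8 or 48 h. Intracellular peroxides measured with 5 μM DCFH2-DA, 45 min at 37 °C in the dark; after washing, fluorescence read at ex 485 / em 528 nm. Mean ± SD of two independent experiments in duplicate.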

A-375 [8] = assay: Induction of cell cycle arrest in human A375 assessed as number of cells at G1 phase at 5 uM after 48 hrs by flow cytometry (reference value: 83.5 +/- 1.87 %); format: functional
A-375 [9] = assay: Induction of cell cycle arrest in human A375 assessed as number of cells at G1 phase at 10 uM after 48 hrs by flow cytometry (reference value: 83.5 +/- 1.87 %); format: functional
OE19 [10] = assay: Cytotoxicity against human OE19 cells after 72 hrs by MTT assay; format: functional, cell-based; conditions: OE19, 72 h; how it was run: as §1
A-375 [11] = assay: Induction of cell cycle arrest in human A375 assessed as number of cells at S phase at 10 uM after 48 hrs by flow cytometry (reference value: 11.33 +/- 1.86 %)
A-375 [12] = assay: Induction of cell cycle arrest in human A375 assessed as number of cells at G2/M phase at 5 uM after 48 hrs by flow cytometry (reference value: 5.17 +/- 0.75 %); format: functional
A-375 [13] = assay: Induction of cell cycle arrest in human A375 assessed as number of cells at G2/M phase at 10 uM after 48 hrs by flow cytometry (reference value: 5.17 +/- 0.75 %); format: functional
A-375 [14] = assay: Induction of apoptosis in human A375 assessed as loss of cell integrity at 5 to 10 uM after 48 hrs by May-Grunwald- Giemsa staining based optical microscopic analysis; format: functional; conditions: dose 5-10 µM
How it was run: (§2)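 A375 cells exposed to 5 or 10 μM for 48 h, stained with May-Grünwald Giemsa and examined by optical microscopy at 50x. Representative images taken at random for each condition.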

A-375 [15] = assay: Induction of apoptosis in human A375 assessed as formation of bleb at 5 to 10 uM after 48 hrs by May-Grunwald- Giemsa staining based optical microscopic analysis; format: functional, cell-based; conditions: dose 5-10 µM; how it was run: as §2
A-375 [16] = assay: Induction of cell cycle arrest in human A375 assessed as number of cells at S phase at 5 uM after 48 hrs by flow cytometry (reference value: 11.33 +/- 1.86 %); format: functional

SMILES | IC50 (OE19 [1]) [µM] | IC50 (A-375 [2]) [µM] | IC50 (HT-1080) [µM] | IC50 (NCI-H1299) [µM] | inhibition [6] | further results
CC1(C)[C@H](C(=O)OC(c2ccccc2)c2ccccc2)N2C(=O)/C(=C/C(=O)c3ccc([N+](=O)[O-])cc3)[C@H]2[S+]1[O-] (some centres undefined) | 92.4 | 48.2 |  |  |  | 
CC1(C)S[C@@H]2/C(=C\C(=O)c3ccc4ccccc4c3)C(=O)N2[C@H]1C(=O)OC(c1ccccc1)c1ccccc1 | 19.5 | 36.5 |  |  |  | 
CC1(C)[C@H](C(=O)OC(c2ccccc2)c2ccccc2)N2C(=O)/C(=C/C(=O)c3ccccc3)[C@H]2[S+]1[O-] (some centres undefined) | 23.7 | 4.5 | 65.5 | 92.4 |  | Activity (A-375 [3]): 3%; viability at 10 µM (A-375 [4]): 89.2%; Activity (A-375 [5]): 4.17%
CC1(C)S[C@@H]2/C(=C\C(=O)c3ccc(Br)cc3)C(=O)N2[C@H]1C(=O)OC(c1ccccc1)c1ccccc1 | 13.8 | 29.7 |  |  |  | 
CC(=O)/C=C1\C[C@H]2SC(C)(C)[C@H](C(=O)OC(c3ccccc3)c3ccccc3)N2C1=O | > 100 | > 100 | > 100 | > 100 |  | 
CC1(C)S[C@@H]2/C(=C\C(=O)c3ccc(C(F)(F)F)cc3)C(=O)N2[C@H]1C(=O)OC(c1ccccc1)c1ccccc1 | 15.6 | 26.7 |  |  |  | 
CC1(C)[C@H](C(=O)OC(c2ccccc2)c2ccccc2)N2C(=O)/C(=C/C(=O)c3ccc([N+](=O)[O-])cc3)[C@H]2S1(=O)=O | 95.5 | 76.7 |  |  |  | 
COC(=O)/C=C1/C(=O)N2[C@@H]1SC(C)(C)[C@@H]2C(=O)OC(c1ccccc1)c1ccccc1 | 20.2 | 24.6 |  |  |  | 
CC1(C)S[C@@H]2C/C(=C\C(=O)c3ccccc3)C(=O)N2[C@H]1C(=O)OC(c1ccccc1)c1ccccc1 | 73.3 | > 100 |  |  | 61.4% | 
CC1(C)S[C@@H]2/C(=C\C(=O)OCc3ccccc3)C(=O)N2[C@H]1C(=O)OC(c1ccccc1)c1ccccc1 | 8.2 | 7.1 | 11.7 | 9.4 | Active | Activity (A-375 [3]): 24%; Activity (A-375 [7]): Active; Activity (A-375 [8]): 71.25%; Activity (A-375 [9]): 58.33%; IC50 (OE19 [10]): 4.6 µM; Activity (A-375 [11]): 29.67%; Activity (A-375 [12]): 8.75%; Activity (A-375 [13]): 12%; viability at 10 µM (A-375 [4]): 56.2%; Activity (A-375 [5]): 13%; Activity (A-375 [14]): Active; Activity (A-375 [15]): Active; Activity (A-375 [16]): 19.5%
CC(=O)/C=C1/C(=O)N2[C@@H]1SC(C)(C)[C@@H]2C(=O)OC(c1ccccc1)c1ccccc1 | 51.9 | 63 | 20.8 | 24.2 |  | 
CC1(C)S[C@@H]2/C(=C\C(=O)OC(c3ccccc3)c3ccccc3)C(=O)N2[C@H]1C(=O)OC(c1ccccc1)c1ccccc1 | 21.6 | 9.1 | 15.2 | 22.4 | Active | Activity (A-375 [3]): 14.75%; Activity (A-375 [7]): Active; Activity (A-375 [9]): 67.67%; Activity (A-375 [11]): 15.33%; Activity (A-375 [13]): 13%; viability at 10 µM (A-375 [4]): 73.5%; Activity (A-375 [5]): 7.75%
CC1(C)S[C@@H]2/C(=C\C(=O)c3ccco3)C(=O)N2[C@H]1C(=O)OC(c1ccccc1)c1ccccc1 | 54.3 | 26 | 45.5 | 61.5 |  | 
CC1(C)S[C@@H]2/C(=C\C(=O)c3cc(F)cc(F)c3)C(=O)N2[C@H]1C(=O)OC(c1ccccc1)c1ccccc1 | 17.6 | 19.1 |  |  |  | 
CC1(C)S[C@@H]2/C(=C\C(=O)c3ccc(Cl)cc3)C(=O)N2[C@H]1C(=O)OC(c1ccccc1)c1ccccc1 | 14.6 | 48.6 |  |  |  | 
CCOC(=O)/C=C1/C(=O)N2[C@@H]1SC(C)(C)[C@@H]2C(=O)OC(c1ccccc1)c1ccccc1 | 11.2 | 7 | 25.1 | 15 | Active | Activity (A-375 [3]): 20.8%; Activity (A-375 [7]): Active; Activity (A-375 [9]): 61.65%; IC50 (OE19 [10]): 5.3 µM; Activity (A-375 [11]): 25.75%; Activity (A-375 [13]): 12.5%; viability at 10 µM (A-375 [4]): 63%; Activity (A-375 [5]): 11.5%
CC1(C)S[C@@H]2/C(=C\C(=O)c3ccc([N+](=O)[O-])cc3)C(=O)N2[C@H]1C(=O)OC(c1ccccc1)c1ccccc1 | 44.1 | 50.3 |  |  |  | 
CC1(C)[C@H](C(=O)OC(c2ccccc2)c2ccccc2)N2C(=O)/C(=C/C(=O)c3ccccc3)[C@H]2S1(=O)=O | 53.1 | 17.5 | 19.5 | 50.1 |  | 
COC(=O)/C=C1\C[C@H]2SC(C)(C)[C@H](C(=O)OC(c3ccccc3)c3ccccc3)N2C1=O | 99.7 | > 100 |  |  | 52.9% | 
CC1(C)S[C@@H]2/C(=C\C(=O)c3cc(C(F)(F)F)cc(C(F)(F)F)c3)C(=O)N2[C@H]1C(=O)OC(c1ccccc1)c1ccccc1 | 48.5 | 39.2 |  |  |  | 
CC1(C)S[C@@H]2/C(=C\C(=O)c3ccccc3)C(=O)N2[C@H]1C(=O)OC(c1ccccc1)c1ccccc1 | 12.8 | 22.8 | 21.1 | 39 | Active | IC50 (OE19 [10]): 8.6 µM
CC1(C)S[C@@H]2/C(=C\C(=O)c3ccc(F)cc3)C(=O)N2[C@H]1C(=O)OC(c1ccccc1)c1ccccc1 | 12.1 | 17.8 | 11.2 | 25.2 | Active | IC50 (OE19 [10]): 10.7 µM
